Laboratory results as given in ChEMBL document CHEMBL3259728, “Design, synthesis and biological evaluation of some novel substituted quinazolines as antitumor agents” (2014).

Columns and labels:
Type in all cases: functional
CAKI-1 = test: Growth inhibition of human CAKI-1 cells assessed as cell growth at 10^-4 M after 48 hrs by SRB assay; conditions: CAKI-1, 48 h, read-out: Activity
In short: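 Five-dose NCI panel protocol. Each dose (10^-4 to 10^-8 M, 10-fold steps) was given as 48 h continuous exposure, and protein was measured by SRB staining. Percentage growth at each level is [(Ti−Tz)/(C−Tz)]×100, where Tz is time-zero absorbance and C is untreated control.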

U-251 = test: Cytotoxicity against human U251 cells after 48 hrs by SRB assay; conditions: U-251, 48 h
In short: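 NCI 60-cell-line panel, 48 h continuous exposure to five 10-fold dilutions from 10^-4 to 10^-8 M. SRB protein staining was read spectrophotometrically, with time-zero, untreated-control and treated absorbances. GI50, TGI and LC50 were derived from the percentage-growth formulas. Values outside the tested range are expressed as more or less than the maximum or minimum concentration.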

K562 = test: Growth inhibition of human K562 cells assessed as cell growth at 10^-8 M after 48 hrs by SRB assay; conditions: K562, 48 h, read-out: Activity
PC-3 = test: Growth inhibition of human PC3 cells assessed as cell growth at 10^-7 M after 48 hrs by SRB assay; conditions: PC-3, 48 h, read-out: Activity
[1] = Growth inhibition of human HCT15 cells assessed as cell growth at 10^-7 M after 48 hrs by SRB assay; conditions: HCT-15, 48 h, read-out: Activity
[2] = Growth inhibition of human LOXIMVI cells assessed as cell growth at 10^-8 M after 48 hrs by SRB assay; conditions: LOX IMVI, read-out: Activity
MDA-MB-435 = test: Growth inhibition of human MDA-MB-435 cells assessed as cell growth at 10^-4 M after 48 hrs by SRB assay; conditions: MDA-MB-435, 48 h, read-out: Activity
SR = test: Growth inhibition of human SR cells assessed as cell growth at 10^-8 M after 48 hrs by SRB assay; conditions: read-out: Activity
[3] = Growth inhibition of human SF295 cells assessed as cell growth at 10^-4 M after 48 hrs by SRB assay; conditions: SF-295, 48 h, read-out: Activity
[4] = Growth inhibition of human LOXIMVI cells assessed as cell growth at 10^-6 M after 48 hrs by SRB assay; conditions: LOX IMVI, read-out: Activity
KM12 = test: Growth inhibition of human KM12 cells assessed as cell growth at 10^-7 M after 48 hrs by SRB assay; conditions: KM12, 48 h, read-out: Activity
[5] = Cytotoxicity against human OVCAR4 cells after 48 hrs by SRB assay; conditions: OVCAR-4, 48 h
In short: (§1)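 NCI 60-cell-line panel of human tumour lines from nine cancer types. Continuous 48 h exposure at five 10-fold dilutions from 10^-4 to 10^-8 M, with 5-FU as positive control. SRB protein stain read spectrophotometrically at time zero, untreated control and each concentration. GI50, TGI and LC50 were derived from the [(Ti−Tz)/(C−Tz)]×100 growth relations, and out-of-range values are given as > or < the tested limits.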

SK-MEL-28 [6] = test: Growth inhibition of human SK-MEL-28 cells assessed as cell growth at 10^-5 M after 48 hrs by SRB assay; conditions: SK-MEL-28, 48 h, read-out: Activity
NCI-H226 [7] = test: Growth inhibition of human NCI-H226 cells assessed as cell growth at 10^-7 M after 48 hrs by SRB assay; conditions: NCI-H226, 48 h, read-out: Activity
HOP-62 = test: Growth inhibition of human HOP62 cells assessed as cell growth at 10^-7 M after 48 hrs by SRB assay; conditions: HOP-62, 48 h, read-out: Activity
MOLT-4 = test: Cytotoxicity against human MOLT4 cells after 48 hrs by SRB assay; conditions: MOLT-4, 48 h; in short: as §1
NCI-H226 [8] = test: Growth inhibition of human NCI-H226 cells assessed as cell growth at 10^-8 M after 48 hrs by SRB assay; conditions: NCI-H226, 48 h, read-out: Activity
[9] = Growth inhibition of human EKVX cells assessed as cell growth at 10^-4 M after 48 hrs by SRB assay; conditions: read-out: Activity
SK-OV-3 = test: Cytotoxicity against human SKOV3 cells after 48 hrs by SRB assay; conditions: SK-OV-3, 48 h; in short: as §1
[10] = Growth inhibition of human UACC257 cells assessed as cell growth at 10^-8 M after 48 hrs by SRB assay; conditions: UACC-257, 48 h, read-out: Activity
[11] = Growth inhibition of human RXF393 cells assessed as cell growth at 10^-6 M after 48 hrs by SRB assay; conditions: RXF 393, 48 h, read-out: Activity
HCT-116 = test: Growth inhibition of human HCT116 cells assessed as cell growth at 10^-8 M after 48 hrs by SRB assay; conditions: HCT-116, 48 h, read-out: Activity
[12] = Growth inhibition of human NCI-ADR-RES cells assessed as cell growth at 10^-5 M after 48 hrs by SRB assay; conditions: read-out: Activity
[13] = Growth inhibition of human UO31 cells assessed as cell growth at 10^-7 M after 48 hrs by SRB assay; conditions: UO-31, 48 h, read-out: Activity
[14] = Growth inhibition of human LOXIMVI cells assessed as cell growth at 10^-7 M after 48 hrs by SRB assay; conditions: LOX IMVI, read-out: Activity
Malme-3M = test: Growth inhibition of human MALME-3M cells assessed as cell growth at 10^-6 M after 48 hrs by SRB assay; conditions: read-out: Activity
SK-MEL-5 = test: Growth inhibition of human SK-MEL-5 cells assessed as cell growth at 10^-8 M after 48 hrs by SRB assay; conditions: SK-MEL-5, 48 h, read-out: Activity
[15] = Growth inhibition of human HCC2998 cells assessed as cell growth at 10^-8 M after 48 hrs by SRB assay; conditions: HCC 2998, 48 h, read-out: Activity
SK-MEL-28 [16] = test: Cytotoxicity against human SK-MEL-28 cells after 48 hrs by SRB assay; conditions: SK-MEL-28, 48 h; in short: as §1
[17] = read-out: LC50 (the source's name)
[18] = read-out: pLC50 (the source's name) (converted)

SMILES: Cc1ccc(-c2nc3ccc(Cl)cc3c(=O)n2/N=C/c2ccccc2)cc1
- growth at 100 µM (CAKI-1): 32%
- GI50 (U-251; read-out: GI50): 5.05 µM
- CC50 (U-251; [17]): > 100 µM
- TGI (U-251; read-out: TGI): > 100 µM
- GI50 (U-251; read-out: pGI50 (converted)): 5.01 µM
- CC50 (U-251; [18]): > 100 µM
- TGI (U-251; read-out: pTGI): > 100 µM
- growth at 0.01 µM (K562): 96%
- growth at 0.1 µM (PC-3): 90%
- growth at 0.1 µM [1]: 92%
- growth at 0.01 µM [2]: 98%
- growth at 100 µM (MDA-MB-435): 57%
- growth at 0.01 µM (SR): 96%
- growth at 100 µM [3]: 18%
- growth at 1 µM [4]: 89%
- growth at 0.1 µM (KM12): 97%
- GI50 ([5]; read-out: GI50): 4.54 µM
- CC50 [5, 17]: > 100 µM
- TGI ([5]; read-out: TGI): > 100 µM
- GI50 ([5]; read-out: pGI50 (converted)): 4.57 µM
- CC50 [5, 18]: > 100 µM
- TGI ([5]; read-out: pTGI): > 100 µM
- growth at 10 µM (SK-MEL-28 [6]): 60%
- growth at 0.1 µM (NCI-H226 [7]): 82%
- growth at 0.1 µM (HOP-62): 89%
- GI50 (MOLT-4; read-out: GI50): > 100 µM
- CC50 (MOLT-4; [17]): > 100 µM
- TGI (MOLT-4; read-out: TGI): > 100 µM
- GI50 (MOLT-4; read-out: pGI50 (converted)): > 100 µM
- CC50 (MOLT-4; [18]): > 100 µM
- TGI (MOLT-4; read-out: pTGI): > 100 µM
- growth at 0.01 µM (NCI-H226 [8]): 91%
- growth at 100 µM [9]: 11%
- GI50 (SK-OV-3; read-out: GI50): 2.89 µM
- CC50 (SK-OV-3; [17]): > 100 µM
- TGI (SK-OV-3; read-out: TGI): 9.9 µM
- GI50 (SK-OV-3; read-out: pGI50 (converted)): 2.88 µM
- CC50 (SK-OV-3; [18]): > 100 µM
- TGI (SK-OV-3; read-out: pTGI (converted)): 10 µM
- growth at 0.01 µM [10]: 100%
- growth at 1 µM [11]: 90%
- growth at 0.01 µM (HCT-116): 100%
- growth at 10 µM [12]: 48%
- growth at 0.1 µM [13]: 60%
- growth at 0.1 µM [14]: 93%
- growth at 1 µM (Malme-3M): 74%
- growth at 0.01 µM (SK-MEL-5): 94%
- growth at 0.01 µM [15]: 102%
- GI50 (SK-MEL-28 [16]; read-out: GI50): 20.6 µM
- CC50 (SK-MEL-28 [16]; [17]): > 100 µM
- TGI (SK-MEL-28 [16]; read-out: TGI): > 100 µM
- GI50 (SK-MEL-28 [16]; read-out: pGI50 (converted)): 20.4 µM
- CC50 (SK-MEL-28 [16]; [18]): > 100 µM
- TGI (SK-MEL-28 [16]; read-out: pTGI): > 100 µM
